Laboratory results as given in PubChem BioAssay.
Records with an inconclusive call do not appear.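 Rule for the calls, unless noted: active = inhibition over a set limit, the all-compound mean plus 3 SD, in both replicate runs; inconclusive = over that limit in just one replicate run; inactive = at or under that limit in both runs.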

Key:
[1] = OD615 S. cerevisiae growth inhibition, permissive medium, pilot counter-assay, permissive growth control for S. cerevisiae lifespan shortening project (AID 705;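 active = growth inhibition above 25% in both replicates, a cutoff set 3 SD above the mean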); conditions: OD615, 24 h, at 10 µM, hits give high values
How it was run: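 System: S. cerevisiae with engineered DeaD lifespan system. Medium: SC raffinose/galactose permissive medium. Doses: single compound dose of 10 µM, 0.25% DMSO final. Schedule: 24 h exposure, 30 °C. Measured by: OD615 turbidity read. Read-out: growth inhibition.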

[2] = Restrictive medium S. cerevisiae growth inhibition, OD615, pilot screen of yeast lifespan reduction project, restrictive growth control (AID 706;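 active = growth inhibition above a set limit, 3 SD over mean compound inhibition, in both replicates, cut at about 43% in these data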;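 note: modified DeaD lifespan yeast strain shifted to restrictive glucose medium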); conditions: OD615, 48 h, at 10 µM, hits give high values
How it was run: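 Assay system – genetically modified Saccharomyces cerevisiae, DeaD replicative lifespan assay strain · Medium – CSMM-D glucose medium · Doses – 10 µM compound, 0.25% DMSO · Times – 4 h pre-incubation, 48 h exposure at 30 °C · Signal – optical density at 615 nm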

[3] = viability gain of MRP-1-high H69AR cells under doxorubicin, pilot screen, MRP-1 activator project, CellTiter-Glo, duplicate (AID 807;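 active = viability increase at or above a cutoff of the median across tested compounds plus 3 SD, cut at about 8.5% in these data, passing the limit was not always enough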;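 note: compound pretreatment 18-22 h then 72 h combined with doxorubicin; 0% = doxorubicin alone and 100% = vehicle without doxorubicin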); conditions: H69AR viability with doxorubicin, CellTiter-Glo luminescence; at 10 µM; hits give high values
[4] = growth suppression of beta-catenin knockout HCT116, pilot screen, human colon tumor cells (AID 823;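 active = cell viability at or below a set limit in both duplicate runs, the limit being the all-compound median minus 4 SD, cut at about 23% in these data, passing the limit was not always enough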;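 note: 0% = wells killed by 20 µM Hyamine and 100% = untreated DMSO cell wells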); conditions: CellTiter-Glo, 60 h, at 10 µM, hits give low values
[5] = growth suppression of PTEN-deleted HCT116, pilot screen, cell-based, HCT116 clonal line, CellTiter-Glo (AID 824;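 active = viability at or below 27.92% in each of two runs, the all-compound median minus 4 SD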;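 note: 0% = 20 µM Hyamine control and 100% = vehicle cell control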); conditions: 60 h, at 10 µM, hits give low values
[6] = inhibitors of the yeast RAM network, pilot screen, dse1pr::URA3 reporter, 5-FOA selection (AID 869);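 note: 0% = DMSO wells with no growth and 100% = 10 µM 1-NA-PP1 with full growth; RAM network block rescues cells from 5-FOA so hits raise OD615 growth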; conditions: S. cerevisiae dse1pr::URA3 5-FOA growth, OD615, 2 d; at 10 µM; hits give high values; strain carries analog-sensitive mutant Cbk1 kinase
[7] = RAM signaling pathway blockade in yeast – S. cerevisiae, Pdr1DBD-CYC8 efflux-inhibited sensitized strain, primary screen (AID 1298;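 active = RAM network inhibition above 8.4% in each of two replicates, 3 SD over the compound average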;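 note: 0% = DMSO untreated cells without growth and 100% = 10 µM 1-NA-PP1 full growth; higher means more yeast growth rescued from 5-FOA killing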); conditions: S. cerevisiae cbk1-as DSE1-URA3 strain, 5-FOA growth OD615, 2 d; at 50 µM; hits give high values

Cn1c(NC(=O)C2CC2)cc(=O)n(C)c1=O
inactive: growth inhibition [1] 0.21% | growth inhibition [2] 1.9% | viability increase [3] -0.62% | viability [4] 99% | viability [5] 104% | inhibition [6] 1.01% | RAM network inhibition [7] -1.84%

Cc1ccc2c(c1)c1c(n2CC(O)CN2C(=O)CNC2=O)C(=O)CCC1 (stereo unspecified)
inactive: growth inhibition [1] 3.38% | growth inhibition [2] 7.05% | viability increase [3] 4.52% | viability [4] 101% | viability [5] 101% | inhibition [6] 1.74% | RAM network inhibition [7] 3.57%

CC1(C)CC(=O)C2=C(C1)Nc1ccccc1NC2c1cccnc1 (stereo unspecified)
inactive: growth inhibition [1] 7.14% | growth inhibition [2] 1.02% | viability increase [3] -3.43% | viability [4] 96.1% | viability [5] 93.6% | inhibition [6] -0.195% | RAM network inhibition [7] 0.21%

CCC(=O)c1ccc(CCCCCC(=O)O)s1
inactive: growth inhibition [1] 4.35% | growth inhibition [2] -7.41% | viability increase [3] -0.1% | viability [4] 98.2% | viability [5] 98.7% | inhibition [6] 1.34% | RAM network inhibition [7] 3.2%

CC1=C(C(=O)OCc2ccccc2)C(c2ccc(N3CCOCC3)cc2)NC(=O)N1 (stereo unspecified)
inactive: growth inhibition [1] -6.21% | growth inhibition [2] -3.42% | viability increase [3] 0.5% | viability [4] 100% | viability [5] 98.9% | inhibition [6] 0.99% | RAM network inhibition [7] 4.42%

CCN1CCN(C(=O)Nc2ccc(Cc3ccc(NC(=O)N4CCN(CC)CC4)cc3)cc2)CC1
inactive: growth inhibition [1] -9.89% | growth inhibition [2] -9.14% | viability increase [3] -2.42% | viability [4] 78.3% | viability [5] 86.7% | inhibition [6] 1.72% | RAM network inhibition [7] 2.65%

CC1(C)CC(=O)C=C(NCCN2CCN(C(=O)Nc3ccc(Cl)c(Cl)c3)CC2)C1
inactive: growth inhibition [1] 13.1% | growth inhibition [2] 8.88% | viability increase [3] -3.81% | viability [4] 94.8% | viability [5] 90.1% | inhibition [6] -0.235% | RAM network inhibition [7] 3.08%

COc1ccccc1Cc1nc(-c2ccc(Br)o2)no1
inactive: growth inhibition [1] -0.335% | growth inhibition [2] 6.17% | viability increase [3] -3.52% | viability [4] 97.4% | viability [5] 85.8% | inhibition [6] 2.08% | RAM network inhibition [7] 5.63%

COc1ccc(OC)c(-n2c(SCC(=O)Nc3cc(C)on3)nnc2-c2c[nH]c3ccccc23)c1
inactive: growth inhibition [1] -1.04% | growth inhibition [2] 6.54% | viability increase [3] -2.74% | viability [4] 79.2% | viability [5] 78.8% | inhibition [6] 1.31% | RAM network inhibition [7] 1.29%

O=C(Cn1cc2c(n1)CCCC2)NCC1CCCO1 (stereo unspecified)
inactive: growth inhibition [1] -2.07% | growth inhibition [2] 3.85% | viability increase [3] 0.41% | viability [4] 103% | viability [5] 95.9% | inhibition [6] 1.89% | RAM network inhibition [7] 4.01%

Cc1ccc(S(=O)(=O)N(C)CCCC(=O)Nc2ccncc2)cc1
inactive: growth inhibition [1] -2.16% | growth inhibition [2] -6.8% | viability increase [3] -0.64% | viability [4] 79.4% | viability [5] 79% | inhibition [6] 0.13% | RAM network inhibition [7] 1.94%

O=C(OCCN(C1=NS(=O)(=O)c2ccccc21)c1ccc(Cl)cc1)c1ccco1
inactive: growth inhibition [1] -15.9% | growth inhibition [2] -5.49% | viability increase [3] -5.7% | viability [4] 82.2% | viability [5] 91.5% | inhibition [6] 1.44% | RAM network inhibition [7] 4.02%

O=c1[nH]c2ccc(Cl)cc2c(-c2ccccc2)c1N1CCOCC1
inactive: growth inhibition [1] -4.65% | growth inhibition [2] -0.51% | viability increase [3] -3.04% | viability [4] 89.4% | viability [5] 88% | inhibition [6] 0.985% | RAM network inhibition [7] 1.15%

COc1ccc(Cl)cc1C(=O)N(Cc1nc(-c2cccc(C)c2)no1)C(C)C
inactive: growth inhibition [1] -18.4% | growth inhibition [2] -10.7% | viability increase [3] 0.87% | viability [4] 58.8% | viability [5] 57.6% | inhibition [6] 2.31% | RAM network inhibition [7] 8.49%

Cc1nc(Cc2nnc(SCc3nc(N)nc(Nc4ccccc4C)n3)o2)cs1
inactive: growth inhibition [1] -3.24% | growth inhibition [2] 20.5% | viability increase [3] -1.28% | viability [4] 98.7% | viability [5] 97.5% | inhibition [6] 0.85% | RAM network inhibition [7] 5.96%

Cc1sc2ncnc(NCc3ccco3)c2c1C
inactive: growth inhibition [1] 4.72% | growth inhibition [2] 6.04% | viability increase [3] -6.03% | viability [4] 55.6% | viability [5] 62.3% | inhibition [6] 1.61% | RAM network inhibition [7] 6.13%

CCOCCCNC(=O)Cc1cc(=O)[nH]c(=O)[nH]1
inactive: growth inhibition [1] -20.6% | growth inhibition [2] -19.6% | viability increase [3] -0.42% | viability [4] 99.2% | viability [5] 94.1% | inhibition [6] 1.44% | RAM network inhibition [7] 4.84%

Cc1ccccc1NC(=O)CCn1c(=O)oc2ccccc21
inactive: growth inhibition [1] -3.42% | growth inhibition [2] -26.5% | viability increase [3] -1.87% | viability [4] 101% | viability [5] 91.3% | inhibition [6] 1.54% | RAM network inhibition [7] 3.96%
